Active and inactive are the calls of the source. The rule behind the calls is not given here.
Legend:
MDA-MB-231 [1] = assay: Antiinvasive activity in human MDA-MB-231 at 5 uM after 24 hrs by BME cell invasion assay; assay type: functional, cell-based
How it was run: (§1)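 Cultrex 96-well BME invasion kit (Boyden-type, 8 µm PET membrane), BME 1X coat set overnight at 37 °C. 50,000 MDA-MB-231 cells in serum-free RPMI put in the top chamber with compound at 5 µM. The lower chamber held RPMI with 10% FBS, fibronectin and 10 nM fMLP as chemoattractants. Migration ran 24 h at 37 °C. Invaded cells were loaded with calcein-AM for 1 h and read by fluorescence (ex 485/em 520 nm).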

[2] = Ratio of IC50 for gamma-tocotrienol to IC50 for drug against mouse +SA cells after 4 days by MTT assay; assay type: functional, +SA cell
[3] = Antiproliferative activity against mouse +SA cells after 4 days by MTT assay; assay type: functional, cell-based; details: +SA cell, 96 h
How it was run: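 +SA mouse mammary epithelial cells were kept in serum-free medium with 10 ng/mL EGF and 10 µg/mL insulin as mitogens. They were plated at 5 × 10^4 cells/well, 6 wells/group, and fed compound at 0.01–1000 µM. Viable cell number was measured by MTT after 4 days of culture.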

MDA-MB-231 [4] = assay: Antiproliferative activity against human MDA-MB-231 cells after 96 hrs by MTT assay; assay type: functional, cell-based; details: MDA-MB-231, 96 h
How it was run: (§2)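 Cells were grown in RPMI with 10% FBS, 2 mmol/L glutamine and penicillin/streptomycin at 37 °C, 5% CO2. They were seeded at 8 × 10^3 cells/well and left to attach for 24 h. Medium was then changed to serum-free RPMI containing compound at 20, 10, 5 or 2 µM for 96 h. MTT was added for 4 h, then solubilized, and A570 read. Cell number came from a hemocytometer standard curve. IC50 was taken by nonlinear regression of log concentration vs cells/well.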

MCF7 = assay: Antiproliferative activity against human MCF7 cells after 96 hrs by MTT assay; assay type: functional, cell-based; details: MCF7, 96 h; how it was run: as §2
[5] = Inhibition of EGF-dependent mouse +SA cells growth; assay type: functional, +SA cell
MDA-MB-231 [6] = assay: Antiinvasive activity in human MDA-MB-231 assessed as cell migration at 5 uM after 24 hrs by BME cell invasion assay; assay type: functional, cell-based; how it was run: as §1

Compound	Activity (MDA-MB-231 [1])	IC50 (MDA-MB-231 [4]) [µM]	IC50 (MCF7) [µM]	further results
COc1cccc(COc2cc3c(c(C)c2C)O[C@](C)(CC/C=C(\C)CC/C=C(\C)CCC=C(C)C)CC3)c1	inactive			
CC(C)=CCC/C(C)=C/CC/C(C)=C/CC[C@]1(C)CCc2cc(OC(=O)NS(=O)(=O)c3ccc(C)cc3)c(C)c(C)c2O1		> 10	2.4	Ratio IC50 [2]: 2; IC50 [3]: 2 µM
CC(C)=CCC/C(C)=C/CC/C(C)=C/CC[C@]1(C)CCc2cc(OC(=O)Nc3ccccc3)cc(C)c2O1		> 10	> 20	
COc1cc(COc2c(C)c(C)c3c(c2C)CC[C@@](C)(CC/C=C(\C)CC/C=C(\C)CCC=C(C)C)O3)cc(OC)c1	inactive			
CC(C)=CCC/C(C)=C/CC/C(C)=C/CC[C@]1(C)CCc2cc(OC(=O)NCc3ccccc3)cc(C)c2O1		> 10	> 20	
CC(C)=CCC/C(C)=C/CC/C(C)=C/CC[C@]1(C)CCc2cc(OC(=O)NS(=O)(=O)c3ccccc3)c(C)c(C)c2O1		> 10	> 20	
CC(C)=CCC/C(C)=C/CC/C(C)=C/CC[C@]1(C)CCc2cc(OC(=O)NS(=O)(=O)c3ccc(Cl)cc3)c(C)c(C)c2O1		> 10	> 20	
CC(C)=CCC/C(C)=C/CC/C(C)=C/CC[C@]1(C)CCc2cc(OC/C=C(\C)CC/C=C(\C)CCC=C(C)C)c(C)c(C)c2O1	inactive			
CC(C)=CCCOc1cc2c(c(C)c1C)O[C@](C)(CC/C=C(\C)CC/C=C(\C)CCC=C(C)C)CC2	inactive			
CC(C)=CCC/C(C)=C/CC/C(C)=C/CC[C@]1(C)CCc2cc(OC(=O)NS(=O)(=O)c3ccc(C)cc3)cc(C)c2O1	Active	6.6	> 20	
CC(C)=CCC/C(C)=C/CC/C(C)=C/CC[C@]1(C)CCc2cc(OC(=O)NCc3ccccc3)c(C)c(C)c2O1	Active	> 10	> 20	
CC(C)=CCC/C(C)=C/CC/C(C)=C/CC[C@]1(C)CCc2cc(OC(=O)NC(=O)Oc3ccccc3)c(C)c(C)c2O1			> 20	
CC(C)=CCC/C(C)=C/CC/C(C)=C/CC[C@]1(C)CCc2c(C)c(OC(=O)Nc3ccccc3)c(C)c(C)c2O1		> 10	> 20	
CC(C)=CCC/C(C)=C/CC/C(C)=C/CC[C@]1(C)CCc2c(C)c(OC(=O)NC(=O)Oc3ccccc3)c(C)c(C)c2O1		> 10	> 20	
Cc1c(C)c2c(c(C)c1OC(=O)[C@@H](N)CCCCN)CC[C@@](C)(CCCC(C)CCCC(C)CCCC(C)C)O2 (some centres undefined)			12	
COc1cc(COc2cc3c(c(C)c2C)O[C@](C)(CC/C=C(\C)CC/C=C(\C)CCC=C(C)C)CC3)cc(OC)c1	inactive			
CC(C)=CCC/C(C)=C/CC/C(C)=C/CC[C@]1(C)CCc2cc(OC(=O)Nc3ccccc3)c(C)c(C)c2O1		> 10	> 20	

Compound	Activity (MDA-MB-231 [1])	IC50 (MDA-MB-231 [4]) [µM]	IC50 (MCF7) [µM]	further results
CC(C)=CCC/C(C)=C/CC/C(C)=C/CC[C@]1(C)CCc2cc(OC(=O)NS(=O)(=O)c3ccc(Cl)cc3)cc(C)c2O1		> 10	> 20	
CC(C)=CCC/C(C)=C/CC/C(C)=C/CC[C@]1(C)CCc2c(C)c(OC(=O)NS(=O)(=O)c3ccc(Cl)cc3)c(C)c(C)c2O1		> 10	5.1	
CC(C)=CCC/C(C)=C/CC/C(C)=C/CC[C@]1(C)CCc2cc(OC/C=C(\C)CC/C=C(\C)CCC=C(C)C)cc(C)c2O1	inactive			
CC(C)=CCC/C(C)=C/CC/C(C)=C/CC[C@]1(C)CCc2cc(O)cc(C)c2O1 [DELTA-TOCOTRIENOL]		> 10	15.5	
Cc1c(C)c2c(c(C)c1OC(=O)CCC(=O)O)CC[C@@](C)(CCCC(C)CCCC(C)CCCC(C)C)O2 (some centres undefined)			> 368	
CC(C)=CCC/C(C)=C/CC/C(C)=C/CC[C@]1(C)CCc2c(C)c(OC(=O)NS(=O)(=O)c3ccc(C)cc3)c(C)c(C)c2O1		> 10	6.1	
Cc1cc(C)c2c(c1C)O[C@](C)(CCCC(C)CCCC(C)CCCC(C)C)CC2 (some centres undefined)			329	
CC(C)=CCC/C(C)=C/CC/C(C)=C/CC[C@]1(C)CCc2c(C)c(OC(=O)NS(=O)(=O)c3ccccc3)c(C)c(C)c2O1		> 10	4.5	
CC(C)=CCC/C(C)=C/CC/C(C)=C/CC[C@]1(C)CCc2cc(OCCC(C)C)c(C)c(C)c2O1	inactive			
CC(C)=CCC/C(C)=C/CC/C(C)=C/CC[C@]1(C)CCc2cc(OC(=O)NC(=O)Oc3ccccc3)cc(C)c2O1			5.6	
COc1cccc(COc2c(C)c(C)c3c(c2C)CC[C@@](C)(CC/C=C(\C)CC/C=C(\C)CCC=C(C)C)O3)c1	inactive			
CC(C)=CCC/C(C)=C/CC/C(C)=C/CC[C@]1(C)CCc2cc(O)c(C)c(C)c2O1 [GAMMA-TOCOTRIENOL]		> 10	11.4	inhibition (INH) [5]: 50%
CC(C)=CCC/C(C)=C/CC/C(C)=C/CC[C@]1(C)CCc2c(C)c(OC(=O)NCc3ccccc3)c(C)c(C)c2O1		7.2	> 20	Activity (MDA-MB-231 [6]): 8%
CC(C)=CCC/C(C)=C/CC/C(C)=C/CC[C@]1(C)CCc2c(C)c(O)c(C)c(C)c2O1 [ALPHA-TOCOTRIENOL]		> 10	> 20	
COc1cc2c(c(C)c1C)O[C@](C)(CC/C=C(\C)CC/C=C(\C)CCC=C(C)C)CC2	inactive			
CC(C)=CCC/C(C)=C/CC/C(C)=C/CC[C@]1(C)CCc2c(C)c(OC/C=C(\C)CC/C=C(\C)CCC=C(C)C)c(C)c(C)c2O1	inactive			
CC(C)=CCC/C(C)=C/CC/C(C)=C/CC[C@]1(C)CCc2cc(OC(=O)NS(=O)(=O)c3ccccc3)cc(C)c2O1		> 10	6.1	

Source: ChEMBL document CHEMBL1158503, “Design and preliminary structure-activity relationship of redox-silent semisynthetic tocotrienol analogues as inhibitors for breast cancer proliferation and invasion” (Bioorg Med Chem, 2010)
